PKA-R1A act: PKA-R1A complex activation; P00514+P68181; PKA-R1A dissociation, Cy5-IP20 fluorescence polarization; scaled: DMSO 0%, 113 µM cGMP 100%; activation, % at 11.4 µM; actives 0.083% (n = 340,000);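 active means percent activation above the mean of all tested compounds plus 3 SD, cut at about 19% in these data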;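 further: higher means more PKAc released from R1A so a rise in polarization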
SIRT5 inh: inhibitors of human sirtuin-5 desuccinylase | Purified SirT5, succinyl-peptide AMC, trypsin-coupled fluorescence | inhibition, % at 15 µM | actives 1.1% (n = 330,000); in the data active means inhibition above about 15%
Target sequence (Q9NXA8 whole entry, looked up): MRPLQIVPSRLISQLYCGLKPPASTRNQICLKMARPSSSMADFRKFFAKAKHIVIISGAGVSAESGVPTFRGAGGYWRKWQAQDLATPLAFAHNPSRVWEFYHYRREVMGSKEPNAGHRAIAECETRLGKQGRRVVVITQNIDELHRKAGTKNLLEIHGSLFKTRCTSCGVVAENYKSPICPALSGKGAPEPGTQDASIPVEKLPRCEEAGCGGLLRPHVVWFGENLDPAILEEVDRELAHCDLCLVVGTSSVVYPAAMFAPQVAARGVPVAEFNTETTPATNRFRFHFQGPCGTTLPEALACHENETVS
S100A4 inh HTS: inhibitors of human S100A4 binding to myosin IIA peptide | P26447 | S100A4/TAMRA-MyoIIA peptide fluorescence polarization | actives 0.14% (n = 360,000) | AID 652163 | inhibition, % at 10.7 µM;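 active means mean inhibition of at least 70% across replicates, with every replicate also reaching that level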
Target sequence (P26447 whole entry, looked up): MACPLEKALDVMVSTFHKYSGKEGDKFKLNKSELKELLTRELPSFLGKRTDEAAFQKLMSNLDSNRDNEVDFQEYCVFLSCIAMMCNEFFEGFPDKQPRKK
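Test system: S100A4 monomer protein; Medium: HEPES pH 7.2 with CaCl2, KCl, NaCl, DTT, Triton; Probe or stimulus: TAMRA-labelled myosin IIA heavy-chain peptide probe, 5 nM; Doses: one dose per compound; Times: polarization read 5 min after assay mix addition, stable 5–60 min; Benchmarks: neutral control DMSO, positive control TFP.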
CRFBP-R2 block: antagonists of CRF-binding protein/CRF-R2 receptor complex. HEK293 CRF-R2/CRF-BP, CRF-induced calcium fluorescence. inhibition, % at 11.8 µM. actives 0.59% (n = 350,000). AID 588475;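 active means inhibition of the ligand-induced calcium signal above about 50% at the single tested concentration, limit read from the data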
PKA-R2B activ: PKA-R2B complex activation; PKA-R2B holoenzyme dissociation, Cy5-IP20 fluorescence polarization; R2B truncated from residue 108, S112A mutant; 0% DMSO only, 100% 113 µM cGMP; activation, % at 11.4 µM; actives 0.079% (n = 340,000); AID 504700;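 active means activation above a cutoff set at the mean over all compounds plus 3 SD, cut at about 18% in these data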;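 further: higher means more holoenzyme dissociation and a rise in polarization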
Starred values were filed as active, the others as inactive; / = no result shown. Most compounds without a hit are left out; they make up all but 1.5% or so of the library.

SMILES | PKA-R1A act | SIRT5 inh | S100A4 inh HTS | CRFBP-R2 block | PKA-R2B activ
CN1C(=O)c2cc(NC(=O)c3ccc(F)cc3)ccc2OC[C@H]2O[C@H](CC(=O)NCC3CCCCC3)CC[C@H]21 | / | 6 | -15 | / | /
C[C@@H]1CN([C@H](C)CO)S(=O)(=O)c2ccc(C#C[C@@H](C)O)cc2O[C@@H]1CN(C)C(=O)C1CC1 | / | 5 | 121* | / | /
O=C(Nc1ccc(F)cc1)N1CCCCN2[C@H](C1)[C@H](c1ccc(C3=CCCCC3)cc1)[C@@H]2CO | / | 1 | 13 | / | /
CCC(=O)N1[C@H](CO)[C@@H](c2ccc(-c3ccc(C#N)cc3)cc2)C12CN(C(C)=O)C2 | / | -3 | 7 | / | /
CN1c2ccc(C3=CCCCC3)cc2[C@@H]2[C@@H](CCN2C(=O)C2CCCCC2)[C@@H]1CO | / | 18* | 4 | / | /
O=C(Nc1cc(C(F)(F)F)ccc1-n1cncn1)c1ccc(-c2ccccc2)cc1 | 4 | / | / | -23 | -7
C[C@H]1CN([C@@H](C)CO)C(=O)Cc2cc(NS(C)(=O)=O)ccc2O[C@@H]1CN(C)Cc1ccc(Cl)c(Cl)c1 | -3 | -2 | -6 | 55* | 16
COc1ccc2c3c([nH]c2c1)[C@H](CO)N(C(=O)c1ccccn1)CC31CN(S(C)(=O)=O)C1 | / | 0 | 7 | / | /
S=C(Nc1ccc2c(c1)OCCO2)Nc1ccc2c(c1)OCO2 | -13 | -2 | 5 | 21 | -5
Oc1ccc(-c2c(-c3ccsc3)sc3ccccc23)cc1 | -2 | / | 1 | 11 | 11
COCC#Cc1cnc2c(c1)C(=O)N([C@@H](C)CO)C[C@H](C)[C@H](CN(C)C(=O)c1cnccn1)O2 | / | 1 | 0 | / | /
O=C(Cn1c(=O)cnc2ccccc21)Nc1ccccc1N1CCOCC1 | 3 | -3 | -8 | 4 | 5
CCOCCCNC(=O)C(c1ccc(Cl)cc1)N(Cc1cccs1)C(=O)c1ccccn1 (stereo not drawn) | -4 | 18* | -2 | 7 | 5
Cc1ccsc1/C=N/NC(=S)NCCc1ccccc1 | 1 | 16* | -2 | -2 | -1
Cc1ccc(S(=O)(=O)Nc2ccc3c(c2)C(=O)N([C@@H](C)CO)C[C@@H](C)[C@H](CN(C)CC2CCCCC2)OCCCC[C@H](C)O3)cc1 | / | -1 | 8 | / | /
COc1ccc(CCCNC(=O)C2CCC(=O)N(Cc3ccc(Cl)cc3)C2)cc1 (stereo not drawn) | -13 | 32* | -2 | -19 | -6
O=C(Nc1ccc(Cl)cc1)N1C[C@@H]2[C@H](c3ccccc31)[C@H](CO)N2C(=O)c1ccccn1 | / | 0 | / | / | /
O=C(O)C[C@@H]1C[C@H]2c3cc(NC(=O)C4CCOCC4)ccc3O[C@H]2[C@@H](CO)O1 | / | -5 | -8 | / | /
Cc1ccc(S(=O)(=O)N(C)C[C@H]2OCCCC[C@H](C)Oc3ccc(NS(=O)(=O)c4ccc(F)cc4)cc3C(=O)N([C@@H](C)CO)C[C@@H]2C)cc1 | / | 3 | 1 | / | /
CC(C)NC(=O)N(C)C[C@H]1Oc2cc(C#CC3CC3)ccc2S(=O)(=O)N([C@@H](C)CO)C[C@H]1C | / | 1 | 6 | / | /
Cc1csc(N2CCCC2=O)n1 | -1 | 21* | 1 | -6 | -1
O=C(NCCc1cnc[nH]1)c1ccc(-c2ccccc2)cc1 | 2 | 17* | -2 | -7 | -5
CCOC(=O)C1=C(C)N=c2sc(=Cc3cc(Cl)c(OCC(=O)O)c(OC)c3)c(=O)n2C1c1ccccc1Cl (stereo not drawn) | / | 24* | -9 | / | /
C[C@@H]1CCCCO[C@@H](CN(C)Cc2ccc(C(F)(F)F)cc2)[C@H](C)CN([C@@H](C)CO)C(=O)c2cc(NS(=O)(=O)c3ccccc3)ccc2O1 | / | 21* | 13 | / | /
C[C@@H]1CN([C@H](C)CO)C(=O)Cc2cc(NS(=O)(=O)c3ccc(F)cc3)ccc2O[C@@H]1CN(C)Cc1ccc(C(F)(F)F)cc1 | / | 23* | -4 | / | /
SMILES | PKA-R1A act | SIRT5 inh | S100A4 inh HTS | CRFBP-R2 block | PKA-R2B activ
C/C=C/c1ccc([C@@H]2[C@H](CO)N(C(C)=O)C23CN(C(=O)c2cnccn2)C3)cc1 | / | -3 | -1 | / | /
O=C(N/N=C/c1ccc(N2CCOCC2)s1)c1ccccc1Br | 1 | -1 | -20 | 10 | -6
COc1cccc(CN2CCN(C(c3ccccc3)c3ccccc3)CC2)c1O | -5 | 16* | 2 | 10 | -5
Cc1ccc(S(=O)(=O)N(C)C[C@@H]2Oc3c(NC(=O)c4nc5ccccc5s4)cccc3C(=O)N([C@@H](C)CO)C[C@H]2C)cc1 | / | 9 | 15 | / | /
CSc1nnc(-c2sc(-c3ccccc3)nc2C)n1C | -7 | / | / | 55* | -7
CCOCCCNC(=O)C(c1ccc(C)cc1)N(Cc1cccs1)C(=O)c1ccccn1 (stereo not drawn) | -7 | -1 | -14 | 6 | -7
Cc1cc(-c2ccc(C)c(S(=O)(=O)N3CCN(C(=O)c4ccco4)CC3)c2)on1 | -12 | -5 | 15 | -4 | -12
C=CCn1c(SCc2c(C)noc2C)nc2sc(C)c(C)c2c1=O | -10 | / | / | 74* | -11
O=S(=O)(Nc1nc2ccccc2s1)c1ccc(Cl)s1 | 1 | / | / | 58* | 7
COCc1nc2ccccc2n1Cc1ccccc1C | -9 | 38* | 2 | 1 | -11
COc1ccc(S(=O)(=O)N(C)C[C@@H]2OCc3ccccc3-c3c(n(C)c4ccccc34)C(=O)N([C@H](C)CO)C[C@H]2C)cc1 | / | 16* | 12 | / | /
CN=C(Nc1ccc(C(=O)OC)s1)c1ccccc1 | -2 | 32* | 0 | -4 | 6
O=C(Nc1ccccc1)c1ccccc1NS(=O)(=O)c1ccc(Cl)s1 | 0 | / | / | 68* | -4
C[C@@H]1CN([C@@H](C)CO)S(=O)(=O)c2ccc(C#CC3CCCC3)cc2O[C@H]1CN(C)C(=O)Cc1ccccc1 | / | 2 | -9 | / | /
O=c1c2ccccc2c(-c2ccc(O)cc2)nn1-c1cccc(C(F)(F)F)c1 | -11 | / | / | 57* | 2
CC1Cc2ccccc2N1CC(=O)Nc1ccc(S(=O)(=O)N(C)C)cc1 (stereo not drawn) | -3 | -3 | 0 | -12 | 7
CCCC#Cc1cnc2c(c1)C(=O)N([C@@H](C)CO)C[C@H](C)[C@H](CN(C)Cc1ccncc1)O2 | / | 2 | 1 | / | /
C[C@@H]1CN([C@H](C)CO)C(=O)c2cc(NC(=O)c3ccncc3)ccc2O[C@@H]1CN(C)C(=O)Nc1ccc2c(c1)OCO2 | / | 20* | -4 | / | /
NC(=O)COc1ncn(-c2ccccc2)n1 | -5 | -9 | -8 | 57* | -3
Cc1ccccc1N1C(=O)C2ON(c3ccccc3)C(c3ccco3)C2C1=O (stereo not drawn) | -6 | 23* | 2 | -4 | -9

Bioassay records from PubChem.
